Measurements from paper PMC5568793 (Science translational medicine, 2017).

Assays:
type I collagen [1] = biological target: T1, type I collagen (Mus musculus, UniProt P11087+Q01149); experiment: Lung uptake of probe in bleomycin mouse model of pulmonary fibrosis; assay type: in vivo
Procedure, shortened: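 Male C57BL/6 mice (10 weeks, 20–28 g) received transtracheal bleomycin at 2.5 U/kg in 50 μL PBS through a cervical incision; sham mice were controls. On day 14, 68Ga probe was given as an i.v. bolus via femoral vein catheter under isoflurane. Dynamic PET-CT ran for 120 min, read as decay-corrected lung VOI %ID/cc. Mice were killed 150 min post-injection and organs weighed and gamma-counted.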

[2] = mouse, in vivo, iv
type I collagen [3] = biological target: T1, type I collagen; experiment: PET lung signal in low dose bleomycin vascular leak; assay type: in vivo; settings: day 14, 50-80 min after injection
Procedure, shortened: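 Male C57Bl/6 mice received intratracheal low-dose bleomycin (0.1 U/kg) and/or FTY720 (1 mg/kg i.p. thrice weekly), with 1E6 (1 mg/kg i.p. thrice weekly) where stated, all from day 0. On day 14, under isoflurane, 68Ga probe was given as an i.v. femoral bolus. Static PET ran for 30 min starting 50 min post-injection, with CT. MLEM reconstruction was used; lung VOIs of about 65 mm3 were read as decay-corrected %ID/cc.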

type I collagen [4] = biological target: T1, type I collagen; experiment: Ex vivo lung uptake in low dose bleomycin vascular leak; settings: day 14, 2.5 h post injection
Procedure, shortened: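 Male C57Bl/6 mice, 7–8 weeks old, received a single intratracheal bleomycin dose of 0.1 U/kg in saline, with or without FTY720 at 1 mg/kg i.p. three times weekly. 3G9 or isotype 1E6 antibody was given at 1 mg/kg i.p. three times weekly. All dosing started on day 0. On day 14, 68Ga probe was given as an i.v. femoral bolus under isoflurane. Mice were killed 150 min post-injection; the left lung was weighed and gamma-counted.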

T1 sequence (P11087 152-1207 limits assumed): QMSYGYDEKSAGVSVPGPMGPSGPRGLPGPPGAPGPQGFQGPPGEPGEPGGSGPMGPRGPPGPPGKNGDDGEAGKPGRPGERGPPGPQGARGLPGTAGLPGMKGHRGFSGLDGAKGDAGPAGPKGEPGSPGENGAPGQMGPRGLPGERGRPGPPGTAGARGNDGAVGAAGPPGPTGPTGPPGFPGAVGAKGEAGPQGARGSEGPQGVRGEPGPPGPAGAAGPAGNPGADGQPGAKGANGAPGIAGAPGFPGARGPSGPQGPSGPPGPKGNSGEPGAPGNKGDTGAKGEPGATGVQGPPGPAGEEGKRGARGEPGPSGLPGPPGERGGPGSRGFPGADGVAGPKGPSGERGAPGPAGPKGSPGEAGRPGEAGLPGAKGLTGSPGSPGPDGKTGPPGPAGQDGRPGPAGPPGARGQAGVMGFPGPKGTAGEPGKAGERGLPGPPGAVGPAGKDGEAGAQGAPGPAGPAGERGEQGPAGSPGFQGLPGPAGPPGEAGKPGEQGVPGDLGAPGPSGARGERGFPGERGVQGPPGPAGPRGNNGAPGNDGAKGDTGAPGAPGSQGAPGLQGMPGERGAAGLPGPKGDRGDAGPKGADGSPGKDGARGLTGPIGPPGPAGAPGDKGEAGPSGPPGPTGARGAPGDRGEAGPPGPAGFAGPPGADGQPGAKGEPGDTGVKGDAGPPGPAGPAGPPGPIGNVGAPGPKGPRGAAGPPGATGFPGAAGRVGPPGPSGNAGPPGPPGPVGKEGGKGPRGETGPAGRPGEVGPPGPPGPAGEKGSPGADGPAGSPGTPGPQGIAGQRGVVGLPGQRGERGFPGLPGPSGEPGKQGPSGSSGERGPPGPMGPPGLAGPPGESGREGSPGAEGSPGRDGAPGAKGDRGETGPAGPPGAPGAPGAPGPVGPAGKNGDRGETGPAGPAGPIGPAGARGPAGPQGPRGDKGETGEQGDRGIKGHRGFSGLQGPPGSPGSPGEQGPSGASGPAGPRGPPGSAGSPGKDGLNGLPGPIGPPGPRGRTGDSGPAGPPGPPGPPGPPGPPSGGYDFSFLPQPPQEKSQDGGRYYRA
T1 sequence (Q01149 86-1125 limits assumed): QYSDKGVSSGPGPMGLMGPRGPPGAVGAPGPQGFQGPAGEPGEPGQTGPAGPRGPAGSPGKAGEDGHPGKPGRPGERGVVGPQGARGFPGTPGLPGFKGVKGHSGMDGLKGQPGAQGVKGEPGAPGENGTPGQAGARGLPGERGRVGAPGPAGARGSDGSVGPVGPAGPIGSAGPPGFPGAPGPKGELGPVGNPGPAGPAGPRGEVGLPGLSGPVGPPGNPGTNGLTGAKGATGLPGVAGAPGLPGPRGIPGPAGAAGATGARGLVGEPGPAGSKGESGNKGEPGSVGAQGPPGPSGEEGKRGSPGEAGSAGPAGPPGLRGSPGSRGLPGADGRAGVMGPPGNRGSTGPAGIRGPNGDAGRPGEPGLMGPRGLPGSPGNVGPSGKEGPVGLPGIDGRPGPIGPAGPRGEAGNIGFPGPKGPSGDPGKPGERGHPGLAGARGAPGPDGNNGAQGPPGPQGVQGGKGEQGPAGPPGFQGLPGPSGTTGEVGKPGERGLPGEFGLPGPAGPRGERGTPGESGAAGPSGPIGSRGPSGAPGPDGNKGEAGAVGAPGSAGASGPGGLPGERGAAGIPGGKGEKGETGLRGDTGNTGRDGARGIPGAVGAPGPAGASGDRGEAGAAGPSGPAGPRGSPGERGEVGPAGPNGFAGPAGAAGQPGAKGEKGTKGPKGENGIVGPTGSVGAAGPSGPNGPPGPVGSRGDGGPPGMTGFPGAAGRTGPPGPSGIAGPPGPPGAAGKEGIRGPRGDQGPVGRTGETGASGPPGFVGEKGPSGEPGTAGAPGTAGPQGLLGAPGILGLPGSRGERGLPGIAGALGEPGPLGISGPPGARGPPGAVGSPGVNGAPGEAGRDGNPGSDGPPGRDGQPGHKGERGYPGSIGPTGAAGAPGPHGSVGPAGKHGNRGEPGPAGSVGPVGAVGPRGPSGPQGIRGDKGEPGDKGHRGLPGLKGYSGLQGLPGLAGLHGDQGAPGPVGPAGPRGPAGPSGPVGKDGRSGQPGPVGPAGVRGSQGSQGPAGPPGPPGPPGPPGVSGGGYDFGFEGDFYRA

CC(C)C[C@H](NC(=O)[C@@H]1CSSC[C@H](NC(=O)[C@H](Cc2c[nH]cn2)NC(=O)[C@H](Cc2c[nH]c3ccccc23)NC(=O)[C@H](CCCCNC(=O)CNC(=O)CCC(C(=O)O)N2CCN(CC(=O)O)CCN(CC(=O)O)CC2)NC(=O)CCC(C(=O)O)N2CCN(CC(=O)O)CCN(CC(=O)O)CC2)C(=O)N[C@@H]([C@@H](C)O)C(=O)N[C@@H]([C@@H](C)O)C(=O)N[C@@H](CCCCNC(=O)CNC(=O)CCC(C(=O)O)N2CCN(CC(=O)O)CCN(CC(=O)O)CC2)C(=O)N[C@@H](Cc2ccccc2)C(=O)N2CCC[C@H]2C(=O)N[C@@H](Cc2c[nH]cn2)C(=O)N[C@@H](Cc2c[nH]cn2)C(=O)N[C@@H](Cc2ccc(O)cc2)C(=O)N1)C(=O)N[C@@H](Cc1ccc(O)cc1)C(=O)N[C@@H](Cc1ccc(-c2ccccc2)cc1)C(N)=O (some centres unmarked) [^68Ga-CBP8, metal not drawn]
ex vivo lung uptake, BM-mice day 14 relative to sham animals (type I collagen [1]; BM day 14 (n=7) vs sham (n=11)): 5 fold
probe uptake in fibrotic mouse lungs compared to control lungs (type I collagen [1]; discussion statement, mouse models of pulmonary fibrosis): 6 fold
blood half-life [2]: 32.9 ± 4.5 min
PET lung signal (type I collagen [3]; FTY mice (FTY720 only), n=6): 1.5 ± 0.1 %ID/cc
PET lung signal (type I collagen [3]; LDB mice (low dose BM only), n=4): 1.7 ± 0.1 %ID/cc
PET lung signal (type I collagen [3]; LDBVL+1E6 mice (irrelevant antibody), n=11): 3.0 ± 0.2 %ID/cc
PET lung signal (type I collagen [3]; LDBVL+3G9 mice (anti-αvβ6 antibody), n=11): 1.9 ± 0.2 %ID/cc
ex vivo lung uptake, LDBVL group relative to FTY group (type I collagen [4]): five times more uptake
ex vivo lung uptake, LDBVL group relative to LDB group (type I collagen [4]): three times more
ex vivo lung uptake, LDBVL+1E6 group relative to 3G9-treated group (type I collagen [4]): six times higher uptake
ex vivo lung uptake, LDBVL+1E6 group relative to LDBVL+3G9 group (type I collagen [4]): three times more uptake
